Shown are actives, neighbours in structure and some others; about 5.3% of the full set was active somewhere.
T cruzi inh = inhibitors of intracellular T. cruzi growth, primary screen, luminescence, NIH3T3 host cells. AID 1885, 2009. T. cruzi beta-gal in NIH3T3, 90 h. inhibition, % (concentration not given with the values). 300,000 tested, 1.4% active;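 active = mean inhibition across valid replicates above about 55%, limit read from the data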;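 note: signal also drops with host cell toxicity which is not excluded here; 0% = plate median of DMSO wells and 100% = zero luminescence signal; higher percent means less beta-gal luminescence so fewer parasites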
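Assay system: NIH/3T3 host cells with β-galactosidase reporter T. cruzi; input: 5,000 host fibroblasts per well; compound: single 50 nL compound addition per well in DMSO; timing: ≥90 h infection period, 3 h prior cell attachment; measured by: GalScreen β-gal luminescence, detergent lysis, 60 min; evaluation: percent inhibition of parasite-derived β-gal signal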
CSC inhib = cancer stem cell viability inhibitors, primary screen, luminescence; cancer stem cell-like cells viability; inhibition, % at 7.5 µM; AID 2717, 2010; 300,000 tested, 1.1% active; in the data active = inhibition above about 75%; tested in HMLE shEcad cells
Mdm2-MdmX inh = inhibitors of human Mdm2-MdmX association, primary screen, cell-based, luminescence, split luciferase, SaOS-2, uHTS; Protein Mdm4 (Homo sapiens) + E3 ubiquitin-protein ligase Mdm2 (Homo sapiens), …; SaOS-2 split-luciferase Mdm2/MdmX complementation; inhibition, % at 8 µM; 330,000 tested, 3% active; AID 485346, 2010;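 active = inhibition of at least 50% at 8 µM in the primary screen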
Target sequence (O15151 whole entry, looked up): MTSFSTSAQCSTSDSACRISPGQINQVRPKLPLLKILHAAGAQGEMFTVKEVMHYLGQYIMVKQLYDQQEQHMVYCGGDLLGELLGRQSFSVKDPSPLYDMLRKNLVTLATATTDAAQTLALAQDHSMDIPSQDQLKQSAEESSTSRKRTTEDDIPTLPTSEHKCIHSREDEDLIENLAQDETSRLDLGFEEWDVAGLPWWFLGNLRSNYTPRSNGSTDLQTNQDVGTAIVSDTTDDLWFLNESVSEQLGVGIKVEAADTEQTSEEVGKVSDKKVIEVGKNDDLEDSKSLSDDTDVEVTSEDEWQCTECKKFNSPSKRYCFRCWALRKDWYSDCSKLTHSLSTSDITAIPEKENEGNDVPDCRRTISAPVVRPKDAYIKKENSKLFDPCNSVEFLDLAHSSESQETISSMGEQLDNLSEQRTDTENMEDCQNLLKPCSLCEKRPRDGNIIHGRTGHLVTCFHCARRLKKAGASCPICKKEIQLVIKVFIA
Target sequence (Q00987 whole entry, looked up): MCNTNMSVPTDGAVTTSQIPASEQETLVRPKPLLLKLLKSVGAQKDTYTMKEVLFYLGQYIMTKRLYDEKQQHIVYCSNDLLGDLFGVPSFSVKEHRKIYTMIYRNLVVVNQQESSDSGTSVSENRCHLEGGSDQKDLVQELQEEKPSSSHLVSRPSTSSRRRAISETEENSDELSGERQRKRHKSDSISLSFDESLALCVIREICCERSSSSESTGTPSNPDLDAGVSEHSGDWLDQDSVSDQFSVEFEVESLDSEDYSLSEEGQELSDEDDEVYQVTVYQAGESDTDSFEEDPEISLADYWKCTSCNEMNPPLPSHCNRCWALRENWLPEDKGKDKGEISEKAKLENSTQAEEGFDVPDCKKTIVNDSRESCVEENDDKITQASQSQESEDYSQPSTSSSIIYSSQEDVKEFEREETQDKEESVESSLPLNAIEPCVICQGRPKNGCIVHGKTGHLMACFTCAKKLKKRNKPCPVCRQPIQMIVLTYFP
NALP3 yeast inh = NALP3 inflammasome inhibitors in reconstituted yeast, primary screen, luminescence, uHTS; inhibition, % at 10 µM; 330,000 tested, 0.39% active; Yeast reconstituted NLRP3/ASC/caspase-1, beta-gal luminescence, 24 h; AID 2825, 2010;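 active = inhibition of 50% or more; inactive = inhibition below 50%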;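 note: plate controls were induced DMSO wells for no effect and uninduced yeast grown without galactose for full effect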
Beta cell apopt = inhibitors of cytokine-induced beta cell apoptosis, primary screen, luminescence | 300,000 tested, 0.8% active | AID 435005, 2010 | protection from apoptosis, % (concentration not given with the values) | INS-1E cytokine-induced death, ATP luminescence, 48 h; percent of positive-control rescue, neutral wells zero;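 active = Every replicate reaches about 75%, or at least half do and their mean reaches it too, limit read from the data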;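 note: 0% = cytokine-treated negative control wells and 100% = positive control rescue; higher means more ATP so stronger rescue from cytokine killing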
Calb FLC = C. albicans growth inhibition with fluconazole, primary screen, CaCi-2 strain, Alamar Blue fluorescence | C. albicans CaCi-2 + fluconazole, 48 h | growth inhibition, % (no concentration beside the values) | 300,000 tested, 0.57% active | AID 1979, 2009;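 active = growth inhibition above about 58% in most replicates, limit read from the data, passing the limit was not always enough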;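 note: all wells also contain fluconazole at 8 µg/ml as a sub-toxic cotreatment; 0% = median of DMSO wells and 100% = median of geldanamycin control wells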
Mdm2-MdmX conf = Mdm2-MdmX complex disruptors, retested hits, confirmation, luminescence, single concentration. shares compounds with Mdm2-MdmX inh. Mdm2-MdmX binding, luminescent assay. inhibition, % at 8 µM. 10,000 tested, 55% active; in the data active = inhibition above about 40%
FLuc counter = full-length luciferase signal inhibition, confirmation, counter-screen for Mdm2/MdmX interaction inhibitor project, cell-based, single concentration, SaOS-2; inhibition, % at 8 µM; AID 504607, 2011; 6,200 tested, 77% active; shares compounds with Mdm2-MdmX inh; SaOS-2 full-length luciferase counterscreen, luminescence;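 active = mean inhibition at 8 µM reaching about 37%, which flags the compound as non-specific, limit read from the data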;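 note: p53-null SaOS-2 cells with luciferase driven by a doxycycline-inducible promoter; compound on cells about two nights before reading with doxycycline added after day one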
* hit, by the source's call.

Cc1cccc(C(=O)NNC(=O)c2n[nH]c(=O)c3ccccc23)c1C was read as Mdm2-MdmX inh 19.6 and NALP3 yeast inh 1.0.
`CN(Cc1nc2ccccc2c(=O)[nH]1)C(=O)c1cccc(S(=O)(=O)N2CCCC2)c1` gave Mdm2-MdmX inh 4.1, NALP3 yeast inh 10.9 and Beta cell apopt 4.4.
For Cc1ccc(NC(CNS(=O)(=O)c2ccc(Cl)cc2)c2ccccc2)cc1 (centres undefined) the results were T cruzi inh 37.4, CSC inhib -1.0, Mdm2-MdmX inh 52.1*, NALP3 yeast inh 12.3, Beta cell apopt 8.9, Calb FLC 3.4 and Mdm2-MdmX conf 19.6.
COC(=O)[C@@]1(Cc2ccccc2)[C@H]2C(=O)N(Cc3ccccc3)C(=O)[C@H]2[C@H]2CN=C(SCC(=O)c3ccccc3)N21 was read as Mdm2-MdmX inh 54.0*, Mdm2-MdmX conf 54.7* and FLuc counter 49.5*.
`Cc1c(C(=O)Nc2ccccc2)cnn1-c1ccccc1` gave T cruzi inh 6.0, CSC inhib -1.3, Mdm2-MdmX inh -60.2, NALP3 yeast inh 47.9, Beta cell apopt 8.5 and Calb FLC -14.5.
`Cc1cc(C)c2sc(N(CCN(C)C)C(=O)CCS(=O)(=O)c3ccccc3)nc2c1` gave T cruzi inh 30.3, CSC inhib 4.1, Mdm2-MdmX inh -21.0, NALP3 yeast inh 11.2, Beta cell apopt -4.8 and Calb FLC 0.0.
`c1ccc(-c2cccc(-c3ccccn3)n2)nc1` gave T cruzi inh 51.8, CSC inhib 107.0*, Mdm2-MdmX inh 65.5*, NALP3 yeast inh 47.2, Beta cell apopt 81.5*, Calb FLC 100.1*, Mdm2-MdmX conf 78.7* and FLuc counter 18.4.
`COc1ccccc1NS(=O)(=O)c1cccc(NC(=O)C2CC2)c1` gave Mdm2-MdmX inh -24.3, NALP3 yeast inh 2.6 and Beta cell apopt -2.1.
Screening Cc1cccc(Oc2ccccc2NC(=O)CSCC(=O)Nc2cc(C)on2)c1 returned Mdm2-MdmX inh 66.7*, NALP3 yeast inh 24.4, Mdm2-MdmX conf 57.9* and FLuc counter 108.5*.
`Cn1nc(C(F)(F)F)c(/C=N/OC(=O)c2ccccc2)c1Sc1ccc(Cl)cc1` gave T cruzi inh 11.6, CSC inhib -6.6, Mdm2-MdmX inh 51.0*, NALP3 yeast inh 9.6, Beta cell apopt 7.2, Calb FLC 32.7 and Mdm2-MdmX conf 6.5.
`O=C(CSc1nc2c(sc3ccccc32)c(=O)n1CCCN1CCCC1)NCc1ccco1` gave T cruzi inh 14.7, CSC inhib 17.9, Mdm2-MdmX inh 24.9, NALP3 yeast inh 5.3, Beta cell apopt -8.9 and Calb FLC -2.5.
Cc1ccc(NC(=O)c2cccc3c2C(=O)N(C2CCCCC2)C3)c(C)c1 was read as T cruzi inh 2.4, CSC inhib 9.6, Mdm2-MdmX inh -9.0, NALP3 yeast inh -7.4, Beta cell apopt -2.8 and Calb FLC 2.3.
Cc1ccc(C(=O)C(c2ccccc2)N2Cc3ccccc3C2=N)cc1 (centres undefined) was read as T cruzi inh 36.9, CSC inhib 110.9*, Mdm2-MdmX inh 78.6*, NALP3 yeast inh -62.8, Beta cell apopt 17.0, Calb FLC 0.2 and Mdm2-MdmX conf 18.5.
N#Cc1sc2nccc(Nc3ccccc3)c2c1N was read as T cruzi inh -0.1, CSC inhib -8.6, Mdm2-MdmX inh 92.4*, NALP3 yeast inh 35.9, Beta cell apopt -16.1, Calb FLC -5.4, Mdm2-MdmX conf 78.3* and FLuc counter 48.7*.
Screening COc1ccc(/C=N/NC(=O)CC(=O)NCc2cccnc2)c(OC)c1 returned T cruzi inh -7.6, CSC inhib -8.3, Mdm2-MdmX inh -9.2, NALP3 yeast inh -17.8, Beta cell apopt 3.0 and Calb FLC 24.7.
Oc1ccc(C[C@@H]2CNCCN2CC2CCCCC2)cc1 was read as T cruzi inh 9.3, CSC inhib 32.4, Mdm2-MdmX inh 18.7, NALP3 yeast inh 14.9, Beta cell apopt 1.3 and Calb FLC -6.3.
For O=c1cc(N/N=C/c2ccccc2)[nH]c(=O)[nH]1 the results were T cruzi inh -2.6, CSC inhib 14.0, Mdm2-MdmX inh 69.6*, NALP3 yeast inh 1.5, Beta cell apopt 63.8, Calb FLC 9.0 and Mdm2-MdmX conf 20.8.
COc1ccc(C(=O)NC2CCCc3ccccc32)cc1[N+](=O)[O-] (centres undefined) was read as T cruzi inh -14.1, CSC inhib 47.0, Mdm2-MdmX inh 67.5*, NALP3 yeast inh 18.4, Calb FLC 40.4, Mdm2-MdmX conf 57.7* and FLuc counter 53.4*.
`CSc1nc(Oc2ccc3ccccc3c2)c2sccc2n1` gave T cruzi inh 15.8, CSC inhib 66.8, Mdm2-MdmX inh 54.6*, NALP3 yeast inh 10.9, Beta cell apopt 8.3, Calb FLC 5.0, Mdm2-MdmX conf 66.5* and FLuc counter 42.6*.
`COc1ccc(CCn2c(C)cc(C(=O)CSc3nnnn3-c3ccccc3)c2C)cc1OC` gave T cruzi inh 20.9, CSC inhib -5.8, Mdm2-MdmX inh 59.2*, NALP3 yeast inh 3.3, Calb FLC -6.8 and Mdm2-MdmX conf 7.2.
`Cc1cccc(OCCCC(=O)Nc2nc3ccccc3[nH]2)c1` gave T cruzi inh -41.2, CSC inhib 83.8*, Mdm2-MdmX inh 75.7*, NALP3 yeast inh 12.5, Beta cell apopt 13.4, Calb FLC 11.9, Mdm2-MdmX conf 74.0* and FLuc counter 64.8*.

Screening data from PubChem BioAssay.
